# Measured values as given in ChEMBL document CHEMBL4689842, “EUbOPEN Chemogenomics Library wave 1” (2021).
# Where “and” joins values, the source holds several entries; their conditions need not be identical. Equal values may be shown once.
# Tested on: Fibroblast
# Experiment: Multiplex assay against human fibroblast
# Assay type: toxicity, cell-based
# In short: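 Live cells were stained at seeding with Hoechst33342, BioTracker Green Microtubule Cytoskeleton Dye, MitoTracker Red and Annexin V Alexa Fluor 680, then imaged on a CQ1 microscope at 37°C and 5% CO2 after compound addition. CellPathfinder machine-learning gating split cells into Hoechst high-intensity objects or normal cells. Normal cells were split into healthy, pyknosed or fragmented nuclei, and pyknosed cells into mitotic or apoptotic. Tubulin, mitochondrial-mass and membrane-permeability phenotypes are per cents of healthy-nucleus cells.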
# [1] = 12 h, 1 µM, compound concentration 1 uM, replicate 1
# [2] = 12 h, 1 µM, compound concentration 1 uM, replicate 2
# [3] = 12 h, 10 µM, compound concentration 10 uM, replicate 1
# [4] = 12 h, 10 µM, compound concentration 10 uM, replicate 2
# [5] = 24 h, 1 µM, compound concentration 1 uM, replicate 1
# [6] = 24 h, 1 µM, compound concentration 1 uM, replicate 2
# [7] = 24 h, 10 µM, compound concentration 10 uM, replicate 1
# [8] = 24 h, 10 µM, compound concentration 10 uM, replicate 2
# [9] = 48 h, 1 µM, compound concentration 1 uM, replicate 1
# [10] = 48 h, 1 µM, compound concentration 1 uM, replicate 2
# [11] = 48 h, 10 µM, compound concentration 10 uM, replicate 1
# [12] = 48 h, 10 µM, compound concentration 10 uM, replicate 2
smiles,measurement,setting,value
CCC(=O)O[C@]1(C(=O)SCF)[C@H](C)C[C@H]2[C@@H]3C[C@H](F)C4=CC(=O)C=C[C@]4(C)[C@@]3(F)[C@@H](O)C[C@@]21C [FLUTICASONE PROPIONATE],Population Apoptotic (%),[1],71%
same,Population Fragmented Nuclei (%),[1],22%
same,Population Healthy Nuclei (%),[1],45%
same,Population Hoechst High Intensity Objects (%),[1],13%
same,Population Membrane Permeable-Phenotype (%),[1],33%
same,Population Mitochondria Different-Phenotype (%),[1],0%
same,Population Mitotic Cells (%),[1],28%
same,Population Normal (%),[1],86%
same,Population Pyknosed Nuclei (%),[1],31%
same,Population Tubulin-Different-Phenotype (%),[1],40%
same,Total Cell Count,[1],76
same,Population Fragmented Nuclei (%),[2],4%
same,Population Healthy Nuclei (%),[2],78%
same,Population Hoechst High Intensity Objects (%),[2],12%
same,Population Membrane Permeable-Phenotype (%),[2],3%
same,Population Mitochondria Different-Phenotype (%),[2],9%
same,Population Normal (%),[2],87%
same,Population Pyknosed Nuclei (%),[2],16%
same,Population Tubulin-Different-Phenotype (%),[2],9%
same,Total Cell Count,[2],68
same,Population Apoptotic (%),[3],62%
same,Population Fragmented Nuclei (%),[3],26%
same,Population Healthy Nuclei (%),[3],50%
same,Population Hoechst High Intensity Objects (%),[3],16%
same,Population Membrane Permeable-Phenotype (%),[3],38%
same,Population Mitochondria Different-Phenotype (%),[3],30%
same,Population Mitotic Cells (%),[3],37%
same,Population Normal (%),[3],83%
same,Population Pyknosed Nuclei (%),[3],23%
same,Population Tubulin-Different-Phenotype (%),[3],53%
same,Total Cell Count,[3],149
same,Population Apoptotic (%),[4],28%
same,Population Fragmented Nuclei (%),[4],8%
same,Population Healthy Nuclei (%),[4],81%
same,Population Hoechst High Intensity Objects (%),[4],8%
same,Population Membrane Permeable-Phenotype (%),[4],3%
same,Population Mitochondria Different-Phenotype (%),[4],37%
same,Population Mitotic Cells (%),[4],71%
same,Population Normal (%),[4],92%
same,Population Pyknosed Nuclei (%),[4],10%
same,Population Tubulin-Different-Phenotype (%),[4],35%
same,Total Cell Count,[4],48
same,Population Apoptotic (%),[5],66%
same,Population Fragmented Nuclei (%),[5],21%
same,Population Healthy Nuclei (%),[5],62%
same,Population Hoechst High Intensity Objects (%),[5],25%
same,Population Membrane Permeable-Phenotype (%),[5],28%
same,Population Mitochondria Different-Phenotype (%),[5],0%
same,Population Mitotic Cells (%),[5],33%
same,Population Normal (%),[5],74%
same,Population Pyknosed Nuclei (%),[5],16%
same,Population Tubulin-Different-Phenotype (%),[5],34%
same,Total Cell Count,[5],75
same,Population Apoptotic (%),[6],16%
same,Population Fragmented Nuclei (%),[6],3%
same,Population Healthy Nuclei (%),[6],84%
same,Population Hoechst High Intensity Objects (%),[6],11%
same,Population Membrane Permeable-Phenotype (%),[6],11%
same,Population Mitochondria Different-Phenotype (%),[6],11%
same,Population Mitotic Cells (%),[6],83%
same,Population Normal (%),[6],88%
same,Population Pyknosed Nuclei (%),[6],11%
same,Population Tubulin-Different-Phenotype (%),[6],20%
same,Total Cell Count,[6],78
same,Population Apoptotic (%),[7],64%
same,Population Fragmented Nuclei (%),[7],30%
same,Population Healthy Nuclei (%),[7],50%
same,Population Hoechst High Intensity Objects (%),[7],12%
same,Population Membrane Permeable-Phenotype (%),[7],40%
same,Population Mitochondria Different-Phenotype (%),[7],27%
same,Population Mitotic Cells (%),[7],36%
same,Population Normal (%),[7],87%
same,Population Pyknosed Nuclei (%),[7],19%
same,Population Tubulin-Different-Phenotype (%),[7],47%
same,Total Cell Count,[7],149
same,Population Apoptotic (%),[8],58%
same,Population Fragmented Nuclei (%),[8],5%
same,Population Healthy Nuclei (%),[8],78%
same,Population Hoechst High Intensity Objects (%),[8],8%
same,Population Membrane Permeable-Phenotype (%),[8],6%
same,Population Mitochondria Different-Phenotype (%),[8],31%
same,Population Mitotic Cells (%),[8],41%
same,Population Normal (%),[8],91%
same,Population Pyknosed Nuclei (%),[8],16%
same,Population Tubulin-Different-Phenotype (%),[8],25%
same,Total Cell Count,[8],59
same,Population Apoptotic (%),[9],54%
same,Population Fragmented Nuclei (%),[9],41%
same,Population Healthy Nuclei (%),[9],43%
same,Population Hoechst High Intensity Objects (%),[9],24%
same,Population Membrane Permeable-Phenotype (%),[9],25%
same,Population Mitochondria Different-Phenotype (%),[9],0%
same,Population Mitotic Cells (%),[9],45%
same,Population Normal (%),[9],75%
same,Population Pyknosed Nuclei (%),[9],15%
same,Population Tubulin-Different-Phenotype (%),[9],38%
same,Total Cell Count,[9],95
same,Population Apoptotic (%),[10],100%
same,Population Fragmented Nuclei (%),[10],26%
same,Population Healthy Nuclei (%),[10],72%
same,Population Hoechst High Intensity Objects (%),[10],15%
same,Population Membrane Permeable-Phenotype (%),[10],5%
same,Population Mitotic Cells (%),[10],0%
same,Population Normal (%),[10],84%
same,Population Pyknosed Nuclei (%),[10],0%
same,Population Tubulin-Different-Phenotype (%),[10],26%
same,Total Cell Count,[10],120
same,Population Apoptotic (%),[11],75%
same,Population Fragmented Nuclei (%),[11],38%
same,Population Healthy Nuclei (%),[11],47%
same,Population Hoechst High Intensity Objects (%),[11],14%
same,Population Membrane Permeable-Phenotype (%),[11],29%
same,Population Mitochondria Different-Phenotype (%),[11],27%
same,Population Mitotic Cells (%),[11],25%
same,Population Normal (%),[11],85%
same,Population Pyknosed Nuclei (%),[11],14%
same,Population Tubulin-Different-Phenotype (%),[11],48%
same,Total Cell Count,[11],167
same,Population Apoptotic (%),[12],100%
same,Population Fragmented Nuclei (%),[12],29%
same,Population Healthy Nuclei (%),[12],66%
same,Population Hoechst High Intensity Objects (%),[12],35%
same,Population Membrane Permeable-Phenotype (%),[12],11%
same,Population Mitochondria Different-Phenotype (%),[12],17%
same,Population Mitotic Cells (%),[12],0%
same,Population Normal (%),[12],64%
same,Population Pyknosed Nuclei (%),[12],3%
same,Population Tubulin-Different-Phenotype (%),[12],56%
same,Total Cell Count,[12],176
CNC(=O)c1nn(C)c2c1C(C)(C)Cc1cnc(Nc3ccc(N4CCN(C)CC4)cc3)nc1-2 [MILCICLIB],Population Apoptotic (%),[1],74%
same,Population Fragmented Nuclei (%),[1],26%
same,Population Healthy Nuclei (%),[1],59%
same,Population Hoechst High Intensity Objects (%),[1],6%
same,Population Membrane Permeable-Phenotype (%),[1],15%
same,Population Mitochondria Different-Phenotype (%),[1],7%
same,Population Mitotic Cells (%),[1],25%
same,Population Normal (%),[1],93%
same,Population Pyknosed Nuclei (%),[1],14%
same,Population Tubulin-Different-Phenotype (%),[1],30%
same,Total Cell Count,[1],202
same,Population Apoptotic (%),[2],100%
same,Population Fragmented Nuclei (%),[2],64%
same,Population Healthy Nuclei (%),[2],34%
same,Population Hoechst High Intensity Objects (%),[2],34%
same,Population Membrane Permeable-Phenotype (%),[2],13%
same,Population Mitochondria Different-Phenotype (%),[2],31%
same,Population Mitotic Cells (%),[2],0%
same,Population Normal (%),[2],65%
same,Population Pyknosed Nuclei (%),[2],1%
same,Population Tubulin-Different-Phenotype (%),[2],54%
same,Total Cell Count,[2],97
same,Population Apoptotic (%),[3],61% and 65% and 87%
same,Population Fragmented Nuclei (%),[3],29% and 25% and 26%
same,Population Healthy Nuclei (%),[3],40% and 48% and 55%
same,Population Hoechst High Intensity Objects (%),[3],11% and 12% and 13%
same,Population Mitochondria Different-Phenotype (%),[3],14% and 12% and 10%
same,Population Normal (%),[3],88% and 87% and 86%
same,Population Pyknosed Nuclei (%),[3],30% and 25% and 18%
same,Population Tubulin-Different-Phenotype (%),[3],77% and 74% and 40%
same,Population Apoptotic (%),[4],66% and 73% and 60%
same,Population Healthy Nuclei (%),[4],30% and 54% and 62%
same,Population Mitotic Cells (%),[4],33% and 26% and 40%
same,Population Normal (%),[4],70% and 90% and 97%
same,Total Cell Count,[4],99 and 122 and 65
same,Population Apoptotic (%),[5],78%
same,Population Fragmented Nuclei (%),[5],27%
same,Population Healthy Nuclei (%),[5],57%
same,Population Hoechst High Intensity Objects (%),[5],12%
same,Population Membrane Permeable-Phenotype (%),[5],7%
same,Population Mitochondria Different-Phenotype (%),[5],13%
same,Population Mitotic Cells (%),[5],21%
same,Population Normal (%),[5],87%
same,Population Pyknosed Nuclei (%),[5],14%
same,Population Tubulin-Different-Phenotype (%),[5],33%
same,Total Cell Count,[5],224
same,Population Apoptotic (%),[6],50%
same,Population Fragmented Nuclei (%),[6],60%
same,Population Healthy Nuclei (%),[6],33%
same,Population Hoechst High Intensity Objects (%),[6],33%
same,Population Membrane Permeable-Phenotype (%),[6],10%
same,Population Mitochondria Different-Phenotype (%),[6],30%
same,Population Mitotic Cells (%),[6],50%
same,Population Normal (%),[6],66%
same,Population Pyknosed Nuclei (%),[6],6%
same,Population Tubulin-Different-Phenotype (%),[6],40%
same,Total Cell Count,[6],90
same,Population Apoptotic (%),[7],84% and 46% and 60%
same,Population Fragmented Nuclei (%),[7],37% and 29% and 34%
same,Population Healthy Nuclei (%),[7],47% and 50%
same,Population Hoechst High Intensity Objects (%),[7],20% and 12% and 15%
same,Population Mitochondria Different-Phenotype (%),[7],16% and 28% and 27%
same,Population Normal (%),[7],79% and 87% and 84%
same,Population Pyknosed Nuclei (%),[7],15% and 22%
same,Population Tubulin-Different-Phenotype (%),[7],46% and 80% and 58%
same,Population Apoptotic (%),[8],50% and 66% and 86%
same,Population Healthy Nuclei (%),[8],34% and 49% and 61%
same,Population Hoechst High Intensity Objects (%),[8],18%
same,Population Normal (%),[8],81%
same,Population Tubulin-Different-Phenotype (%),[8],35% and 100%
same,Total Cell Count,[8],110 and 78 and 118
same,Population Apoptotic (%),[11],25% and 33%
same,Population Fragmented Nuclei (%),[11],45% and 39%
same,Population Healthy Nuclei (%),[11],42% and 49%
same,Population Hoechst High Intensity Objects (%),[11],15% and 19%
same,Population Membrane Permeable-Phenotype (%),[11],22% and 10%
same,Population Mitochondria Different-Phenotype (%),[11],15% and 22%
same,Population Mitotic Cells (%),[11],75% and 66%
same,Population Normal (%),[11],84% and 80%
same,Population Pyknosed Nuclei (%),[11],11%
same,Population Tubulin-Different-Phenotype (%),[11],68% and 80%
same,Total Cell Count,[11],124 and 166
same,Population Apoptotic (%),[12],66%
same,Population Fragmented Nuclei (%),[12],35% and 36%
same,Population Healthy Nuclei (%),[12],62% and 60%
same,Population Hoechst High Intensity Objects (%),[12],18% and 14%
same,Population Membrane Permeable-Phenotype (%),[12],16% and 11%
same,Population Mitochondria Different-Phenotype (%),[12],11% and 17%
same,Population Mitotic Cells (%),[12],33%
same,Population Normal (%),[12],81% and 85%
same,Population Pyknosed Nuclei (%),[12],2%
same,Population Tubulin-Different-Phenotype (%),[12],84% and 96%
same,Total Cell Count,[12],169 and 170
